{"source": "ChEMBL document CHEMBL1221342", "about": "“Synthesis and in vitro antitumor activity of new 4,5-dihydropyrazole derivatives” (Bioorg Med Chem, 2010)", "data": [{"system": "NCI-H460", "test": "Cytotoxicity against human NCI-H460 cells after 72 hrs by SRB assay", "assay_type": "functional, cell-based", "settings": "NCI-H460, 72 h", "procedure,_shortened": "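NCI-H460 (ATCC) cells seeded in 96-well plates in growth medium. Scalar drug concentrations added 24 h after plating, then 72 h exposure. Surviving cells stained with sulforhodamine B, OD read at 570 nm. IC50 (50% growth inhibition) fitted from dose–response curves. Mean ± SE of at least three independent experiments.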", "units": {"IC50": "µM"}, "values": [{"smiles": "COc1cccc(C2=NNC(c3cc(OC)c(OC)c(OC)c3)C2)c1", "note": "(centres undefined)", "IC50": "> 20"}, {"smiles": "COc1cc(C2CC(c3ccc(C)cc3)=NN2)cc(OC)c1OC", "note": "(centres undefined)", "IC50": "> 20"}, {"smiles": "COc1cc(C2CC(c3ccc(SC)cc3)=NN2)cc(OC)c1OC", "note": "(centres undefined)", "IC50": "> 20"}, {"smiles": "COc1cc(C2CC(c3ccc(C)cc3)=NN2C(C)=O)cc(OC)c1OC", "note": "(centres undefined)", "IC50": 1.3}, {"smiles": "COc1cc(C2CC(c3ccc(Br)cc3)=NN2C(C)=O)cc(OC)c1OC", "note": "(centres undefined)", "IC50": 6}, {"smiles": "COc1cc(C2CC(c3ccc(C)cc3)=NN2C(=O)CO)cc(OC)c1OC", "note": "(centres undefined)", "IC50": 0.69}, {"smiles": "COc1cc(C2CC(c3ccc(Br)cc3)=NN2)cc(OC)c1OC", "note": "(centres undefined)", "IC50": "> 20"}, {"smiles": "CCN(CC)c1ccc(C2=NN(C(=O)COC(C)=O)C(c3cc(OC)c(OC)c(OC)c3)C2)cc1", "note": "(centres undefined)", "IC50": 5}, {"smiles": "CCN(CC)c1ccc(C2=NN(C(=O)CO)C(c3cc(OC)c(OC)c(OC)c3)C2)cc1", "note": "(centres undefined)", "IC50": 0.95}, {"smiles": "COc1ccc(C2=NNC(c3cc(OC)c(OC)c(OC)c3)C2)cc1", "note": "(centres undefined)", "IC50": "> 20"}, {"smiles": "CCN(CC)c1ccc(C2CC(c3cc(OC)c(OC)c(OC)c3)=NN2C(C)=O)cc1", "note": "(centres undefined)", "IC50": 13.8}, {"smiles": "COc1cc(C2=NN(C(=O)COC(C)=O)C(c3cc(OC)c(OC)c(OC)c3)C2)ccc1O", "note": "(centres undefined)", "IC50": 4.5}, {"smiles": "COc1cccc(C2CC(c3cc(OC)c(OC)c(OC)c3)=NN2)c1", "note": "(centres undefined)", "IC50": 11.6}, {"smiles": "COc1cc(C2CC(c3cccc(Br)c3)=NN2)cc(OC)c1OC", "note": "(centres undefined)", "IC50": "> 20"}, {"smiles": "COc1cc(C2CC(c3ccc(F)cc3)=NN2)cc(OC)c1OC", "note": "(centres undefined)", "IC50": "> 20"}, {"smiles": "COc1cccc(C2CC(c3cc(OC)c(OC)c(OC)c3)=NN2C(C)=O)c1", "note": "(centres undefined)", "IC50": "> 20"}, {"smiles": "COc1cc(C2CC(c3cccc(O)c3)=NN2)cc(OC)c1OC", "note": "(centres undefined)", "IC50": "> 20"}, {"smiles": "COc1cc(C2=NNC(c3cc(OC)c(OC)c(OC)c3)C2)ccc1O", "note": "(centres undefined)", "IC50": "> 20"}, {"smiles": "COc1cc(C2=NN(C(=O)CO)C(c3cc(OC)c(OC)c(OC)c3)C2)ccc1O", "note": "(centres undefined)", "IC50": 1.85}, {"smiles": "COc1cc(C2CC(c3cccc(Br)c3)=NN2C(=O)COC(C)=O)cc(OC)c1OC", "note": "(centres undefined)", "IC50": "> 20"}, {"smiles": "COc1cc(C2CC(c3ccc(N(C)C)cc3)=NN2C(=O)CO)cc(OC)c1OC", "note": "(centres undefined)", "IC50": 1.3}, {"smiles": "COc1ccc(C2=NN(C(C)=O)C(c3cc(OC)c(OC)c(OC)c3)C2)cc1", "note": "(centres undefined)", "IC50": "> 20"}, {"smiles": "CCN(CC)c1ccc(C2=NNC(c3cc(OC)c(OC)c(OC)c3)C2)cc1", "note": "(centres undefined)", "IC50": "> 20"}, {"smiles": "COc1cc(C2CC(c3ccc(SC)cc3)=NN2C(C)=O)cc(OC)c1OC", "note": "(centres undefined)", "IC50": 8}, {"smiles": "COc1cc(C2=NN(C(C)=O)C(c3ccc(N(C)C)cc3)C2)cc(OC)c1OC", "note": "(centres undefined)", "IC50": "> 20"}, {"smiles": "COc1cc(C2CC(c3ccc(N(C)C)cc3)=NN2)cc(OC)c1OC", "note": "(centres undefined)", "IC50": "> 20"}, {"smiles": "COc1cc(C2CC(c3cccc(Br)c3)=NN2C(=O)CO)cc(OC)c1OC", "note": "(centres undefined)", "IC50": 1.1}, {"smiles": "COc1cc(C2CC(c3ccc(N(C)C)cc3)=NN2C(=O)COC(C)=O)cc(OC)c1OC", "note": "(centres undefined)", "IC50": "> 20"}, {"smiles": "COc1cc(C2CC(c3cccc(N)c3)=NN2C(C)=O)cc(OC)c1OC", "note": "(centres undefined)", "IC50": 0.74}, {"smiles": "COc1cc(C2=NN(C(C)=O)C(c3cccc(O)c3)C2)cc(OC)c1OC", "note": "(centres undefined)", "IC50": "> 20"}, {"smiles": "COc1cc(C2CC(c3ccc(F)cc3)=NN2C(C)=O)cc(OC)c1OC", "note": "(centres undefined)", "IC50": 12}, {"smiles": "COc1cc(C2CC(c3ccc(C)cc3)=NN2C(=O)COC(C)=O)cc(OC)c1OC", "note": "(centres undefined)", "IC50": 3.3}, {"smiles": "COc1cccc(C2=NN(C(C)=O)C(c3cc(OC)c(OC)c(OC)c3)C2)c1", "note": "(centres undefined)", "IC50": "> 20"}, {"smiles": "COc1cc(C2=NNC(c3cccc(O)c3)C2)cc(OC)c1OC", "note": "(centres undefined)", "IC50": "> 20"}, {"smiles": "COc1cc(C2CC(c3ccc(Cl)cc3)=NN2C(C)=O)cc(OC)c1OC", "note": "(centres undefined)", "IC50": 11.9}, {"smiles": "COc1cc(C2CC(c3ccc(N)cc3)=NN2C(C)=O)cc(OC)c1OC", "note": "(centres undefined)", "IC50": 2.6}, {"smiles": "COc1ccc(C2CC(c3cc(OC)c(OC)c(OC)c3)=NN2C(C)=O)cc1", "note": "(centres undefined)", "IC50": "> 20"}]}, {"system": "not listed separately", "test": "Inhibition of tubulin polymerization", "settings": "not given", "procedure,_shortened": "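Tubulin (3 mg/mL HTS) in G-PEM buffer plus 5% glycerol, prepared at 4 °C, incubated at 37 °C with or without compound. Polymerization followed by A340 over 60 min. Polymer taken as the AUC, with untreated control AUC set to 100%. IC50 derived by non-linear regression.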", "units": {"IC50": "µM"}, "values": [{"smiles": "COc1cc(C2CC(c3ccc(C)cc3)=NN2)cc(OC)c1OC", "note": "(centres undefined)", "IC50": "> 10"}, {"smiles": "COc1cc(C2CC(c3ccc(C)cc3)=NN2C(C)=O)cc(OC)c1OC", "note": "(centres undefined)", "IC50": "> 10"}, {"smiles": "COc1cc(C2CC(c3ccc(C)cc3)=NN2C(=O)CO)cc(OC)c1OC", "note": "(centres undefined)", "IC50": 7.72}, {"smiles": "CCN(CC)c1ccc(C2=NN(C(=O)CO)C(c3cc(OC)c(OC)c(OC)c3)C2)cc1", "note": "(centres undefined)", "IC50": 6.14}, {"smiles": "CCN(CC)c1ccc(C2=NNC(c3cc(OC)c(OC)c(OC)c3)C2)cc1", "note": "(centres undefined)", "IC50": "> 10"}, {"smiles": "COc1cc(C2CC(c3cccc(N)c3)=NN2C(C)=O)cc(OC)c1OC", "note": "(centres undefined)", "IC50": "> 10"}, {"smiles": "COc1cc(C2CC(c3ccc(N)cc3)=NN2C(C)=O)cc(OC)c1OC", "note": "(centres undefined)", "IC50": 10}]}]}
